Hits are enriched below; roughly 2.7% of the tested compounds scored in any of these assays.
OXTR ag: activates the human oxytocin receptor | CHO-OTR cells, Fluo-8 calcium fluorescence; normalized: DMSO 0%, oxytocin 100% | P30559 | activation, % at 3 µM | 0.32% of 320,000 active;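 active = activation above the mean of all tested compounds plus 3 SD, cutoff set per screening run, cut at about 20% in these data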;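 also: peak over basal fluorescence ratio from a 100 s FLIPR kinetic read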
Target sequence (P30559 whole entry, looked up): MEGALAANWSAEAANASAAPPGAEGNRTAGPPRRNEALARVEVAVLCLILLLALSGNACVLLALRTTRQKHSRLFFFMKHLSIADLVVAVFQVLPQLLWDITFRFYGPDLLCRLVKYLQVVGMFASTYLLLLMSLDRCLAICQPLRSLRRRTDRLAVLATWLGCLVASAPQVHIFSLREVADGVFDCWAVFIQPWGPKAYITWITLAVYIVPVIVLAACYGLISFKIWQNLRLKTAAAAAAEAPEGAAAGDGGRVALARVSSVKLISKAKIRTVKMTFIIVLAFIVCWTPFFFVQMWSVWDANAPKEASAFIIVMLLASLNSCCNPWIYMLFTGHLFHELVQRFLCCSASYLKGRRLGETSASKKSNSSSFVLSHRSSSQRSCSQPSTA
OXTR potentiator: potentiates the human oxytocin receptor response; 0.061% of 320,000 active; CHO-OTR cells, Fluo-8 calcium fluorescence, potentiator mode; 0% = oxytocin EC15, 100% = EC100; activation, % at 3 µM; AID 2445; P30559;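 active = activation above that plate's cutoff, the mean activation of tested compounds plus 3 SD, cut at about 6.6% in these data, passing the limit was not always enough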;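 also: 100% uses oxytocin at 75 nM as the full agonist control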
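Material: CHO-OTR cells, human receptor; compound dosing: single dose, 3.0 µM nominal final compound concentration; schedule: 6 min compound pre-incubation at room temperature, 100 s kinetic read; measured by: kinetic Fluo-8 calcium fluorescence; read-out basis: % activation vs EC15 and EC100 oxytocin; controls: EC15 oxytocin alone as 0%, 75 nM oxytocin as 100%; replicates: singlicate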
V1R ag counter: V1a receptor agonism, counter-screen for OXTR agonists; AID 2797; CHO-V1R cells, Fluo-8 calcium fluorescence, agonist mode; 0% DMSO, 100% 3 nM vasopressin; P37288; activation, % at 3 µM; 0.25% of 320,000 active;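 active = activation above the mean activation of all tested compounds plus 3 SD, per screening run, cut at about 20% in these data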;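 also: signal is peak over basal fluorescence ratio across a 100 second FLIPR read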
Target sequence (P37288 whole entry, looked up): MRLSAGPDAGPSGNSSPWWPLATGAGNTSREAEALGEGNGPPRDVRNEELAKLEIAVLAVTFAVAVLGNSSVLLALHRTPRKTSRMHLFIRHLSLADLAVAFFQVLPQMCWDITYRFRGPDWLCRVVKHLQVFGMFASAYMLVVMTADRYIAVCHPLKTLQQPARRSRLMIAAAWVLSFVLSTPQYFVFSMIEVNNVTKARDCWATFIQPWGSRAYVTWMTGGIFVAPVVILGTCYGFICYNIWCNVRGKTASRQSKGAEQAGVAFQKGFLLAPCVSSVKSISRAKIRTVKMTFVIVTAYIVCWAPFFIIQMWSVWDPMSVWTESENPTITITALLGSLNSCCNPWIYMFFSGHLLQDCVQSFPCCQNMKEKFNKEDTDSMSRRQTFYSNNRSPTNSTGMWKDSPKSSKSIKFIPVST
OX1R antag-1: blocks the human orexin 1 receptor; O43613; CHO/OX1R cells, Fluo-8 calcium fluorescence, orexin A; inhibition, % at 5 µM; 0.43% of 330,000 active; AID 434989;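 active = inhibition above its plate's threshold, mean inhibition of all tested compounds on the plate plus 3 SD, cut at about 37% in these data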;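 also: 0% = orexin A challenge wells and 100% = SB-334867-A antagonist wells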
CHO parental Ca: counter-screen for OX1R antagonists: effect in parental CHO cells | parental CHO-K1, ATP-induced calcium, Fluo-8 fluorescence | inhibition, % at 5.6 µM | 0.63% of 330,000 active;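 active = inhibition above that plate's mean sample inhibition plus 3 SD, cut at about 26% in these data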;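 also: 0% = ATP-challenged DMSO wells and 100% = DMSO wells without ATP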
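Material: parental CHO cells / Compound: single nominal dose of 5.6 µM per compound / Signal: Fluo-8 fluorescence / Replicates: singlicate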
OX1R antag-2: antagonists of human orexin 1 receptor (OX1R) | O43613 | OX1R-expressing cells, FRET antagonist read-out | inhibition, % at 6.6 µM | 1.8% of 330,000 active | AID 485270; in the data active = inhibition mostly above about 38%, no sharp cut-off; inactive = mostly below about 40%;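 also: 0% = agonist challenge alone and 100% = reference antagonist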
OX1R HTRF conf: OX1R (human) antagonism, HTRF confirmed; inhibition, % at 6.6 µM; shares compounds with OX1R antag-2; OX1R-expressing cells, HTRF antagonist assay; 49% of 1,800 active; in the data active = inhibition above about 55%;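 also: CHO cells expressing OX1R stimulated with orexin A at about EC80; 0% = agonist challenge alone and 100% = reference antagonist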
CHO-K1 HTRF cnt: signal in parental CHO-K1 cells, OX1R antagonist counter-screen. 48% of 1,800 active. AID 493232. inhibition, % at 6.6 µM. shares compounds with OX1R antag-2. HTRF counterscreen; in the data active = inhibition above about 17%;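 also: 0% = agonist challenge with vehicle and 100% = vehicle alone without agonist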
* marks the source's active call; other numbers are inactive results; / = not tested or not shown; ! = a repeat was not active.

SMILES | OXTR ag | OXTR potentiator | V1R ag counter | OX1R antag-1 | CHO parental Ca | OX1R antag-2 | OX1R HTRF conf | CHO-K1 HTRF cnt
Cn1ncc2c(NNC(=O)c3ccc(Cl)cc3Cl)ncnc21 | 1.1 | 2.7 | -0.4 | -17.1 | -10.4 | 1.0 | / | /
COc1ccc(Nc2ccc(N3C(=O)CC(C)C3=O)cc2[N+](=O)[O-])cn1 (configuration not stated) | 3.2 | 2.0 | 0.3 | -13.3 | 11.7 | 78.4* | 41.2 | 38.9*
O=C1C(=O)N(CCN2CCOCC2)C(c2ccccn2)/C1=C(/O)c1ccccc1 (configuration not stated) | 0.1 | -10.4 | 1.9 | -5.4 | -6.6 | 178.5* | 26.4 | 36.0*
CCN(CC)CCCNC1=C(Cl)C(=O)c2ccccc2C1=O | -0.5 | 0.2 | -0.3 | -11.3 | -5.3 | 85.6* | 87.5* | 113.2*
CC1CCCCC1NC(=O)CN(C)S(=O)(=O)c1cccc2nsnc12 (configuration not stated) | 0.0 | -14.9 | 0.7 | -20.3 | -4.1 | 83.9* | 28.8 | 24.4*
CCCCOc1ccc(-c2nnc(-c3cc[n+](C)cc3)o2)cc1 | 0.2 | 4.8 | -0.1 | -3.7 | -5.7 | 101.7* | 88.2* | 73.8*
CC(C)c1nnc(NC(=O)CCC(=O)N2CCC(Cc3ccccc3)CC2)s1 | -1.6 | -8.8 | 0.1 | -18.4 | -18.6 | 2.8 | / | /
O=C1C(Cl)=C(NCc2cccnc2)C(=O)c2ccccc21 | -0.7 | -5.6 | 1.0 | -2.4 | -5.2 | 83.8* | 65.9* | 98.0*
N#CC(=C=[N-])c1nc2ccccc2nc1-[n+]1ccccc1 | 0.9 | -4.8 | -0.5 | 7.1 | -1.4 | 98.0* | 63.6*! | 79.3*
COC(=O)c1cc(C(=O)OCC(=O)NC2CCS(=O)(=O)C2)cc([N+](=O)[O-])c1 (configuration not stated) | 0.9 | -3.3 | 0.4 | -14.1 | -11.6 | 84.0* | 43.1 | 47.0*
CCCC[n+]1ccn(C2=C([O-])c3ccccc3C(=O)/C2=N\S(=O)(=O)c2ccccc2)c1 | -1.4 | -0.1 | -1.0 | -27.7 | -25.3 | 165.4* | 54.6 | 93.7*
Cc1ccc(NC(=O)COC(=O)Cn2cnc3ccccc32)c(C)c1 | 2.3 | -6.5 | 1.4 | -7.5 | -19.6 | 9.9 | / | /
COC(=O)CSc1nnc(CCc2ccccc2)n1C | -0.2 | -1.0 | 0.6 | -9.1 | 6.9 | 10.7 | / | /
CC(C)[n+]1ccn(C2=C([O-])c3ccccc3C(=O)/C2=N\S(=O)(=O)c2ccccc2)c1 | -0.7 | -3.0 | -0.5 | -18.9 | -3.2 | 77.3* | 69.3* | 95.5*
COc1ccc(OCC(=O)Nc2ccc(N3CCOCC3)c(Cl)c2)cc1 | 3.7 | -9.3 | 3.4 | -5.3 | 2.2 | 19.4 | / | /
Cc1ccc2cc(CCl)c(Cl)nc2c1 | -0.4 | -11.7 | -0.7 | -12.3 | -8.0 | 9.2 | / | /
COc1cccc(NC(=O)Nc2ccc3c(c2)N(C)C(=O)CS3)c1 | 3.8 | -23.4 | 4.7 | 3.1 | 13.2 | 81.6* | 27.7 | 10.7
COc1ccc(NC(=O)c2cccnc2)c([N+](=O)[O-])c1 | -1.5 | -8.6 | -0.7 | 4.6 | -0.9 | 123.4* | 32.1 | 15.5
Cn1cc(C(=O)C(=O)N2CCc3ccccc32)c2ccccc21 | -1.4 | -6.8 | -0.8 | -30.4 | -25.2 | 31.0 | / | /
CCCCn1c(N)c(N(CCOC)C(=O)c2nn(CC)c(=O)c3ccccc23)c(=O)[nH]c1=O | 0.1 | -4.7 | 1.0 | -8.8 | 2.9 | 26.9 | / | /
COc1ccc(NC2=C(NC(C)=O)C(=O)c3ccccc3C2=O)cc1 | 0.6 | -10.0 | -0.7 | -15.2 | -11.0 | 97.1* | 78.5* | 96.3*
Cc1cccc(NC(=O)C2CCCN(S(=O)(=O)c3cccc4nsnc34)C2)c1 (configuration not stated) | 3.4 | -11.9 | 6.0 | 13.2 | -13.2 | 91.0* | 57.0* | 9.2
O=C(N/N=C/c1ccc(Br)o1)c1cc([N+](=O)[O-])cc([N+](=O)[O-])c1 | -2.1 | -10.7 | -0.4 | -6.6 | -17.4 | 81.3* | 37.2 | 56.1*
Cc1ccc([C@@H]2CC=C(C(=O)O)[C@H](c3ccccc3)N2S(=O)(=O)c2ccc(C)cc2)cc1 | -0.6 | -13.7 | 0.1 | -13.1 | -12.6 | 50.6 | / | /
CC(C)c1cccc(C(C)C)c1NC(=O)COC(=O)c1ccc2c(c1)S(=O)(=O)c1ccccc1C2=O | -0.7 | -10.2 | 0.0 | -11.4 | -7.9 | 15.9 | / | /
SMILES | OXTR ag | OXTR potentiator | V1R ag counter | OX1R antag-1 | CHO parental Ca | OX1R antag-2 | OX1R HTRF conf | CHO-K1 HTRF cnt
O=C(CC1SC(=NCC2CCCO2)NC1=O)Nc1cc([N+](=O)[O-])ccc1Cl (configuration not stated) | 1.1 | 0.1 | 0.6 | -10.3 | -6.0 | 13.6 | / | /
O=C(O)c1ccc(NC2=C(Cl)C(=O)c3ccccc3C2=O)cc1 | -0.1 | -5.4 | -0.3 | 12.5 | 12.6 | 84.4* | 70.3* | 34.2*
CC1CC(C)CN(C(=O)CSc2nnc(N)s2)C1 (configuration not stated) | 0.4 | -5.0 | -0.7 | -52.3 | -17.5 | 8.6 | / | /
O=C(NCCO)c1ccc2c(c1)S(=O)(=O)c1ccccc1C2=O | -0.1 | -7.6 | 0.4 | 2.7 | -1.4 | 107.9* | 64.7* | 67.2*
O=C1NC(C(=O)O)=CC(c2ccc([N+](=O)[O-])cc2)N1 (configuration not stated) | 1.8 | 4.6 | -1.1 | 3.6 | -2.1 | 104.0* | 47.6 | 78.1*
O=C(OCC(=O)N1CCCC1)c1cc([N+](=O)[O-])ccc1Cl | 0.2 | -7.9 | -0.5 | -6.4 | -5.0 | 117.7* | 54.6 | 55.8*
COc1ccc(Br)cc1/C=C/C(=O)Nc1ccc(C)cc1 | -0.9 | -8.6 | 1.4 | -9.6 | -25.7 | 94.6* | 68.5* | 21.6*
C[C@@H]1CN([C@@H](C)CO)C(=O)c2cc(NC(=O)Nc3ccc(F)cc3)ccc2O[C@@H]1CN(C)Cc1ccc(Oc2ccccc2)cc1 | -0.4 | -8.1 | 2.3 | 9.1 | 4.1 | 0.6 | / | /
Cc1cccc(OCC(=O)Nc2ccc3oc(=O)ccc3c2)c1 | 4.0 | -9.0 | 5.5 | 8.1 | 10.0 | 21.6 | / | /
CC1CCCCC1NC(=O)c1cc(S(=O)(=O)N2CCOCC2)ccc1Cl (configuration not stated) | -0.7 | -6.2 | -0.1 | -33.1 | -16.8 | 9.2 | / | /
Cc1noc(C)c1S(=O)(=O)N1CCN(c2ccc(Cl)cc2)CC1 | -2.4 | -5.2 | -1.0 | -7.9 | -8.2 | 3.0 | / | /
O=C(N/N=C\c1cn(-c2ccccc2)nc1-c1ccccc1)c1ccc(Br)o1 | -0.8 | -15.5 | 0.6 | 1.8 | 4.8 | 58.9 | / | /
CCc1ccc(C(=O)CCC(=O)Nc2ccc(OC)c(S(=O)(=O)N3CCCCC3)c2)cc1 | 0.0 | -11.2 | 2.6 | -6.0 | -6.2 | 4.3 | / | /
CSc1nnc2c(n1)OC(c1ccccn1)N(C(C)=O)c1ccccc1-2 (configuration not stated) | 0.0 | 3.5 | -0.1 | -9.7 | -2.7 | 18.8 | / | /

Screens from PubChem BioAssay.
